Laboratory results published in ChEMBL document CHEMBL4619769, “N-Aryl-3-mercaptosuccinimides as Antivirulence Agents Targeting Pseudomonas aeruginosa Elastase and Clostridium Collagenases” (J Med Chem, 2020).
Calls of active or inactive are those of the source. No cut-off for these calls is given here.

Tests used:
Elastase [1] = target: T1, Elastase (Pseudomonas aeruginosa (strain ATCC 15692 / PAO1 / 1C / PRS 101 / LMG12228), UniProt P14756); experiment: Inhibition of Pseudomonas aeruginosa PA14 LasB using 2-Aminobenzoyl-AlaGly-Leu-Ala-4-Nitrobenzylamide as fluorogenic substrate preincubated for 15 mins followed by substrate addition measured after 60 mins by FRET assay
Method in brief: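 IC50 from at least two independent experiments, each run in duplicate. Thioacetate analogues were scored as percent inhibition at 200 μM.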

Pseudomonas aeruginosa = experiment: Toxicity in Pseudomonas aeruginosa PA14 assessed as reduction in bacterial growth after 18 hrs; assay type: organism-based; conditions: in vivo
HEK293 = experiment: Cytotoxicity against HEK293 cells assessed as reduction in cell viability by MTT assay; assay type: cell-based; conditions: Homo sapiens
Hathewaya histolytica = experiment: Toxicity in Clostridium histolyticum DSM 1126 assessed as reduction in bacterial growth after 48 hrs; assay type: organism-based; conditions: in vivo
Method in brief: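 Brain heart infusion broth; inoculum adjusted to McFarland 2 then prediluted 1:100. […] Means of at least two independent determinations.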

[2] = Toxicity in 1 day post-fertilized zebrafish embryo AB measured up to 120 hrs post-fertilization by microscopic analysis; design: species or system Danio rerio; conditions: in vivo, read-out: MTC
Method in brief: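 Embryos were placed singly per well, 10 per condition, in freshly prepared compound at 2–100 μM with 1% DMSO final. Defects, heart rate, touch-evoked locomotion and survival were scored daily by microscopy; read-out was maximum tolerated concentration.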

A549 = experiment: Cytotoxicity against human A549 cells assessed as reduction in cell viability by MTT assay; assay type: cell-based
HepG2 = experiment: Cytotoxicity against human HepG2 cells assessed as reduction in cell viability by MTT assay; assay type: cell-based
Bacillus cereus = experiment: Ex vivo inhibition of Bacillus cereus Q1 ColQ1-mediated collagenolytic-activity in pig skin explant assessed as reduction in hydroxyproline release up to 400 uM preincubated for 1 hr followed by skin explant addition and measured upto 24 hrs by spectrophotometric assay
Method in brief: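 Pig skin explant punches, stored in DMEM with 15% glycerol at −80 °C, incubated in DMEM with 300 nM ColQ1, 4 mM CaCl2 and 10 μM ZnCl2. Compound pre-incubated with the enzyme mixture for 1 h at 37 °C, 5% CO2, then explant added, shaken at 300 rpm at 37 °C. Medium sampled at time points; hydroxyproline measured by absorbance against a hydroxyproline calibration curve.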

Collagenase ColH = target: T2, Collagenase ColH (Hathewaya histolytica, UniProt Q46085); experiment: Inhibition of Clostridium histolyticum ColH peptidase domain expressed in Escherichia coli BL21(DE3) cells using Mca-Ala-Gly-Pro-Pro-Gly-Pro-Dpa-Gly-Arg-NH2 as substrate preincubated for 1 hr followed by substrate addition measured for 2 mins by FRET assay
T2 sequence (Q46085 whole entry): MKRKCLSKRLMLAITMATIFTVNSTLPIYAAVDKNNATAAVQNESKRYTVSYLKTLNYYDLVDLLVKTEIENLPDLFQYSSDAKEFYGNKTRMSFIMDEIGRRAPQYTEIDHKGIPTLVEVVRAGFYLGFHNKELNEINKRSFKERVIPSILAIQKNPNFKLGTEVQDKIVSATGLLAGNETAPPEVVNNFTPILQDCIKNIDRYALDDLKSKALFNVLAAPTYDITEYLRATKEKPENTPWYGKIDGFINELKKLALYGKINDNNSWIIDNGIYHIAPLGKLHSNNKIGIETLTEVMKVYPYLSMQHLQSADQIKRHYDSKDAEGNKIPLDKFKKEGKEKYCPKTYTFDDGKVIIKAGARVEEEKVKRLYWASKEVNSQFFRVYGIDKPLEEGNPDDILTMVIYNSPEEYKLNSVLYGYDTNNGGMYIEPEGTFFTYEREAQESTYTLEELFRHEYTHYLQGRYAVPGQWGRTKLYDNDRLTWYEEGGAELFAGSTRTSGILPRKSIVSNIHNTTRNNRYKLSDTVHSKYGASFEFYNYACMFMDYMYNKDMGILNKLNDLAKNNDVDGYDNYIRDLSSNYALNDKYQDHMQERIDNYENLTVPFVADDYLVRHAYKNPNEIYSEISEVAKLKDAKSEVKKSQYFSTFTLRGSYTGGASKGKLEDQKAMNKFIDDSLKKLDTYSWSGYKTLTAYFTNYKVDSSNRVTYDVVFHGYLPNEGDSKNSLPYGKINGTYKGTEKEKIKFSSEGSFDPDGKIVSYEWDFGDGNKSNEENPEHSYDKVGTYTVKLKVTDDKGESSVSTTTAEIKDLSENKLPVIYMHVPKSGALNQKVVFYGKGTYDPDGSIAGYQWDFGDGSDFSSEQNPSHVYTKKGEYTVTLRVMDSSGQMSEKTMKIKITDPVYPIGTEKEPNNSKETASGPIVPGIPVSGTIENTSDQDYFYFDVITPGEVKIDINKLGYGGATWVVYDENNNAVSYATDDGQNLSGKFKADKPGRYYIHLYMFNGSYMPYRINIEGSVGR
Method in brief: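 Peptidolytic ColH-PD activity read by FRET. Compounds were first screened at 1 μM (means of three independent experiments), then tested dose-response with the reducing agent TCEP present. IC50 values came from at least two independent experiments run in duplicate.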

Elastase [3] = target: T1, Elastase; experiment: Inhibition of Pseudomonas aeruginosa LasB using aminobenzoyl-Ala-Gly-Leu-Ala-p-nitro-benzyl-amide as fluorogenic substrate by fluorimetric assay

T1 sequence (P14756 whole entry): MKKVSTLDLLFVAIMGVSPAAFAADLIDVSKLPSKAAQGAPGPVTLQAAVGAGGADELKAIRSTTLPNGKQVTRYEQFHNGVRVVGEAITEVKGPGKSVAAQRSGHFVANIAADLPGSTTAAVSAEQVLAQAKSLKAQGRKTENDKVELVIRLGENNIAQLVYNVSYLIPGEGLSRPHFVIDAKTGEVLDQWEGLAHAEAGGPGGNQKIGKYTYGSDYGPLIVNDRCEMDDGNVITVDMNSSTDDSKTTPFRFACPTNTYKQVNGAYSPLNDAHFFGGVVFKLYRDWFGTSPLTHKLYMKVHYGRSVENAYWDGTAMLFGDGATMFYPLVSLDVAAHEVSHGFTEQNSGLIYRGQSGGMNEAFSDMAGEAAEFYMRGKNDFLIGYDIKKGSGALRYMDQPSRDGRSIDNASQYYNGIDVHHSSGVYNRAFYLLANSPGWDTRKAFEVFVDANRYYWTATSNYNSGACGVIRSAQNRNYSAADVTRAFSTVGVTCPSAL

CC(=O)SCC1CC(=O)N(c2ccc(C(C)=O)cc2)C1=O (stereo unspecified)
IC50 (Elastase [1]): > 200 µM

O=C1CC(CS)C(=O)N1c1ccc(F)c(F)c1 (stereo unspecified)
MIC (Pseudomonas aeruginosa): > 100 µM

CC(=O)c1ccc(N2C(=O)CC(S)C2=O)cc1 (stereo unspecified)
IC50 (HEK293): > 100 µM
MIC (Hathewaya histolytica): > 100 µM
MNTC [2]: ≥ 30 µM
IC50 (A549): > 100 µM
IC50 (HepG2): > 100 µM
inhibition (Bacillus cereus): Active

CC(=O)c1ccc(N2C(=O)CC(CS)C2=O)cc1 (stereo unspecified)
IC50 (Elastase [1]): > 200 µM

CC(=O)c1ccc(NC(=O)CS)cc1
IC50 (HEK293): > 100 µM
IC50 (A549): > 100 µM
IC50 (HepG2): > 100 µM
IC50 (Collagenase ColH): 0.017 µM

O=C1CC(S)C(=O)N1c1ccc(Cl)c(Cl)c1 (stereo unspecified)
IC50 (HEK293): > 100 µM
IC50 (A549): > 100 µM
MIC (Pseudomonas aeruginosa): > 100 µM
IC50 (HepG2): > 100 µM

O=C1CC(S)C(=O)N1c1ccc(F)c(F)c1 (stereo unspecified)
MNTC [2]: ≥ 30 µM
MIC (Pseudomonas aeruginosa): > 100 µM

COc1ccc(N2C(=O)CC(CSC(C)=O)C2=O)cc1 (stereo unspecified)
IC50 (Elastase [1]): > 200 µM

CC(=O)SCC1CC(=O)N(c2ccc(Cl)c(Cl)c2)C1=O (stereo unspecified)
IC50 (Elastase [1]): > 200 µM

COc1ccc(N2C(=O)CC(SC(C)=O)C2=O)cc1 (stereo unspecified)
IC50 (Elastase [1]): > 200 µM

CC(=O)SCC1CC(=O)N(c2ccccc2)C1=O (stereo unspecified)
IC50 (Elastase [1]): > 200 µM

O=C1CC(CS)C(=O)N1c1ccc(Cl)c(Cl)c1 (stereo unspecified)
MIC (Pseudomonas aeruginosa): > 100 µM

CC(=O)SC1CC(=O)N(c2ccc(OC(F)(F)F)c(Cl)c2)C1=O (stereo unspecified)
IC50 (Elastase [1]): > 200 µM

NC(=O)[C@H](Cc1ccc(O)cc1)NC(=O)[C@H](Cc1c[nH]c2ccccc12)NC(=O)CS
Ki (Elastase [3]): 0.0405 µM

O=C(CS)Nc1ccc(Cl)c(Cl)c1
IC50 (HEK293): > 100 µM
MNTC [2]: 10 µM
IC50 (A549): > 100 µM
IC50 (HepG2): > 100 µM

CC(=O)SC1CC(=O)N(c2ccc(Cl)c(Cl)c2)C1=O (stereo unspecified)
IC50 (Elastase [1]): > 200 µM
